Where two headings read alike, the source gives them in different places.
Experiments:
[1] = single oral 180-mg dose, healthy subjects; cited from earlier work
[2] = Food effect study: safety and tolerability; format: in vivo, human; settings: for Incidence of treatment-emergent adverse events (TEAEs): single oral 180 mg, healthy subjects
How it was run: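 Phase 1, single-centre, randomised, open-label, 2-period, 2-sequence crossover in healthy nonsmoking adults aged 18–55, BMI 18–30 kg/m2, at least 50 kg. Single morning oral dose (2 × 90-mg tablets) with about 240 mL water, after an overnight fast of at least 10 h, or with a standardised high-fat meal 30 ± 5 min before dosing. Washout at least 16 days. Adverse events were tracked until 7 days after the last dose, alongside vital signs, haematology, chemistry, urinalysis, physical exams and 12-lead ECG.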

ALK+ NSCLC = settings: 180 mg orally once daily with 7-day lead-in at 90 mg; crizotinib-refractory ALK+ NSCLC; cited from earlier work
CYP2C8 and CYP3A4 = settings: human liver microsomes and hepatocytes; cited from earlier work
[3] = cited from earlier work
[4] = format: in vivo, human; settings: single oral 180 mg; for Effect of high-fat meal on total exposure (AUC): fed vs fasted; for Reduction of Cmax under fed versus fasted conditions: high-fat meal; for half-life: t1/2 (terminal elimination half-life)
ALK resistance mutations = settings: nonclinical studies; cited from earlier work
[5] = healthy subjects; cited from earlier work
[6] = cited from earlier work; remark: listed apart in the source
[7] = patients with advanced ALK+ NSCLC; cited from earlier work

COc1cc(N2CCC(N3CCN(C)CC3)CC2)ccc1Nc1ncc(Cl)c(Nc2ccccc2P(C)(C)=O)n1 [Brigatinib]
Administered dose excreted in the feces [1]: 65% | Administered dose excreted in the urine [1]: 25% | Subjects with cough ([2]; fasted): 24% | Subjects with headache ([2]; fasted): 14% | Subjects with nausea ([2]; fasted): 14% | Subjects with somnolence ([2]; fasted): 14% | Abnormalities in laboratory findings, vital signs, ECGs, or physical examination ([2]; fasted and fed): no clinically significant abnormalities | Deaths or serious TEAEs ([2]; fasted and fed): No deaths or serious TEAEs | Intensity of TEAEs ([2]; fasted and fed): mild | Incidence of treatment-emergent adverse events (TEAEs) ([2]; fasted): 48% | Subjects with headache ([2]; fed): 4% | Subjects with nausea ([2]; fed): 4% | Subjects with somnolence ([2]; fed): 4% | Incidence of treatment-emergent adverse events (TEAEs) ([2]; fed (high-fat meal)): 46% | Confirmed objective response rate (ALK+ NSCLC): 56% | Median progression-free survival (ALK+ NSCLC): 16.7 months | Metabolizing enzymes (CYP2C8 and CYP3A4): cytochrome P450 (CYP)2C8 and CYP3A4 | Steady-state systemic exposure versus dose ([3]; 60 mg to 240 mg once daily): dose proportional | Geometric mean apparent oral clearance at steady-state ([3]; 180 mg orally once daily): 10.6 L/h | Mean plasma elimination half-life ([3]; 180 mg orally once daily): 25 h | Effect of high-fat meal on total exposure (AUC) [4]: no effect | Effect of high-fat meal on total exposure (AUC) ([4]; listed as brigatinib): similar | Reduction of Cmax under fed versus fasted conditions [4]: 13% | Reduction of Cmax under fed versus fasted conditions ([4]; listed as brigatinib): approximately 13% | Cmax ([4]; human, plasma, po, 180 mg, Geometric mean (% CV), fasted, N = 21): 701 ng/mL | Cmax ([4]; human, plasma, po, 180 mg, Geometric mean (% CV), fed (high-fat meal), N = 24): 605 ng/mL | Cmax ([4]; human, plasma, po, 180 mg, Mean (SD), fed (high-fat meal), healthy subjects, N = 24): 622 ng/mL | Tmax ([4]; human, plasma, po, 180 mg, Tmax, Median (minimum-maximum), fed (high-fat meal), N = 24): 5 h | half-life ([4]; human, plasma, po, 180 mg, Mean (SD), fasted, N = 21): 31 h | half-life ([4]; human, plasma, po, 180 mg, Mean (SD), fed (high-fat meal), N = 24): 31.1 h | Activity against all ALK resistance mutations tested (ALK resistance mutations): potent activity

C[C@@H](Oc1cc(-c2cnn(C3CCNCC3)c2)cnc1N)c1c(Cl)ccc(F)c1Cl [Crizotinib]
Decrease of exposure (both Cmax and AUC) following a high-fat meal [5]: 14%

Cc1cc(Nc2ncc(Cl)c(Nc3ccccc3S(=O)(=O)C(C)C)n2)c(OC(C)C)cc1C1CCNCC1 [ceritinib]
Effect of food on exposure [6]: increases exposure | Cmax and AUC0–24 of 450 mg taken with food versus 750 mg fasted [7]: comparable | Incidence of gastrointestinal toxicities, 450 mg with food versus 750 mg fasted [7]: lower incidence
